From ChEMBL document CHEMBL3046081, “Phytotoxic effect, uptake, and transformation of biochanin A in selected weed species” (J Agric Food Chem, 2012)

Tests used:
Shoot [1] = experiment: Drug metabolism in Echinochloa crus-galli (barnyard grass) shoot assessed as transformation to genistein at 20 uM after 14 days measured per gm of dry weight by LC-MS analysis; format: ADME; settings: 336 h
Procedure, shortened: (§1)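 Pregerminated seeds, 14 per container, transplanted onto 0.5% agar medium containing biochanin A. Grown at 24 ± 1 °C under a 16 h light/8 h dark photoperiod and harvested 14 days after transplanting. Roots and shoots collected separately, blotted, washed twice, then freeze-dried. Tissue extracted by ASE at 40 °C and analysed by LC-ESI-MS against commercial standards. Two replicates per treatment.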

Shoot [2] = experiment: Drug metabolism in Geranium molle shoot assessed as transformation to genistein at 400 uM after 14 days measured per gm of dry weight by LC-MS analysis; format: ADME; settings: 336 h; procedure, shortened: as §1
Geranium molle = experiment: Phytotoxicity against Geranium molle assessed as root growth inhibition after 2 weeks by agar medium bioassay; format: functional, organism-based; settings: 336 h
Procedure, shortened: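 Agar bioassay with eight biochanin A doses (0–400 µM). Seeds were pregerminated 48 h at room temperature, then 10 seedlings (1–2 mm radicle) were placed per Petri dish. Plants grew 2 weeks at 24 ± 1 °C under a 16 h light/8 h dark cycle. Root length was measured, and EC values were taken from a four-parameter log-logistic nonlinear regression fit.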

Root [3] = experiment: Drug metabolism in Echinochloa crus-galli (barnyard grass) root assessed as transformation to sissotrin at 400 uM after 14 days measured per gm of dry weight by LC-MS analysis; format: ADME; settings: 336 h; procedure, shortened: as §1
Root [4] = experiment: Drug metabolism in Echinochloa crus-galli (barnyard grass) root assessed as transformation to sissotrin at 20 uM after 14 days measured per gm of dry weight by LC-MS analysis; format: ADME; settings: 336 h; procedure, shortened: as §1
Root [5] = experiment: Drug metabolism in Geranium molle root assessed as transformation to sissotrin at 400 uM after 14 days measured per gm of dry weight by LC-MS analysis; format: ADME; settings: 336 h; procedure, shortened: as §1
Root [6] = experiment: Drug metabolism in Silene noctiflora root assessed as transformation to sissotrin at 20 uM after 14 days measured per gm of dry weight by LC-MS analysis; format: ADME; settings: 336 h; procedure, shortened: as §1
Shoot [7] = experiment: Drug metabolism in Silene noctiflora shoot assessed as transformation to p-coumaric acid at 400 uM after 14 days measured per gm of dry weight by LC-MS analysis; format: ADME; settings: 336 h; procedure, shortened: as §1
Root [8] = experiment: Drug metabolism in Echinochloa crus-galli (barnyard grass) root assessed as transformation to p-coumaric acid at 400 uM after 14 days measured per gm of dry weight by LC-MS analysis; format: ADME; settings: 336 h; procedure, shortened: as §1
Root [9] = experiment: Drug metabolism in Geranium molle root assessed as transformation to p-coumaric acid at 400 uM after 14 days measured per gm of dry weight by LC-MS analysis; format: ADME; settings: 336 h; procedure, shortened: as §1
Root [10] = experiment: Drug metabolism in Geranium molle root assessed as transformation to p-coumaric acid at 20 uM after 14 days measured per gm of dry weight by LC-MS analysis; format: ADME; settings: 336 h; procedure, shortened: as §1
Shoot [11] = experiment: Drug metabolism in Geranium molle shoot assessed as transformation to genistein at 20 uM after 14 days measured per gm of dry weight by LC-MS analysis; format: ADME; settings: 336 h; procedure, shortened: as §1
Shoot [12] = experiment: Drug metabolism in Silene noctiflora shoot assessed as transformation to genistein at 400 uM after 14 days measured per gm of dry weight by LC-MS analysis; format: ADME; settings: 336 h; procedure, shortened: as §1
Root [13] = experiment: Drug metabolism in Echinochloa crus-galli (barnyard grass) root assessed as transformation to genistein at 400 uM after 14 days measured per gm of dry weight by LC-MS analysis; format: ADME; settings: 336 h; procedure, shortened: as §1
Root [14] = experiment: Drug metabolism in Geranium molle root assessed as transformation to genistein at 400 uM after 14 days measured per gm of dry weight by LC-MS analysis; format: ADME; settings: 336 h; procedure, shortened: as §1
Root [15] = experiment: Drug metabolism in Silene noctiflora root assessed as transformation to genistein at 20 uM after 14 days measured per gm of dry weight by LC-MS analysis; format: ADME; settings: 336 h; procedure, shortened: as §1
Shoot [16] = experiment: Drug metabolism in Echinochloa crus-galli (barnyard grass) shoot assessed as transformation to dihydrobiochanin A at 400 uM after 14 days measured per gm of dry weight by LC-MS analysis; format: ADME; settings: 336 h; procedure, shortened: as §1
Shoot [17] = experiment: Drug metabolism in Echinochloa crus-galli (barnyard grass) shoot assessed as transformation to dihydrobiochanin A at 20 uM after 14 days measured per gm of dry weight by LC-MS analysis; format: ADME; settings: 336 h; procedure, shortened: as §1
Shoot [18] = experiment: Drug metabolism in Geranium molle shoot assessed as transformation to dihydrobiochanin A at 400 uM after 14 days measured per gm of dry weight by LC-MS analysis; format: ADME; settings: 336 h; procedure, shortened: as §1
Shoot [19] = experiment: Drug metabolism in Silene noctiflora shoot assessed as transformation to dihydrobiochanin A at 20 uM after 14 days measured per gm of dry weight by LC-MS analysis; format: ADME; settings: 336 h; procedure, shortened: as §1
Root [20] = experiment: Drug metabolism in Echinochloa crus-galli (barnyard grass) root assessed as transformation to dihydrobiochanin A at 400 uM after 14 days measured per gm of dry weight by LC-MS analysis; format: ADME; settings: 336 h; procedure, shortened: as §1
Shoot [21] = experiment: Drug metabolism in Echinochloa crus-galli (barnyard grass) shoot assessed as transformation to pratensein at 20 uM after 14 days measured per gm of dry weight by LC-MS analysis; format: ADME; settings: 336 h; procedure, shortened: as §1
Shoot [22] = experiment: Drug metabolism in Geranium molle shoot assessed as transformation to sissotrin at 400 uM after 14 days measured per gm of dry weight by LC-MS analysis; format: ADME; settings: 336 h; procedure, shortened: as §1
Root [23] = experiment: Drug metabolism in Geranium molle root assessed as transformation to dihydrobiochanin A at 20 uM after 14 days measured per gm of dry weight by LC-MS analysis; format: ADME; settings: 336 h; procedure, shortened: as §1
Shoot [24] = experiment: Drug uptake in Silene noctiflora shoot at 400 uM after 14 days measured per gm of dry weight by LC-MS analysis; format: ADME; settings: 336 h
Procedure, shortened: (§2)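 Pregerminated seeds (14 per container) were grown on 20 mL 0.5% agar medium containing biochanin A, at 24 ± 1 °C with a 16 h light/8 h dark cycle. There were two replicates per treatment: 14 containers for S. noctiflora, 9 for G. molle and E. crus-galli. At 14 days, roots and shoots were harvested separately, washed, blotted and freeze-dried. Extraction was ASE at 40 °C, 1600 psi, 3 cycles. Analysis was LC-ESI-MS SIM against standards.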

Shoot [25] = experiment: Drug uptake in Silene noctiflora shoot at 20 uM after 14 days measured per gm of dry weight by LC-MS analysis; format: ADME; settings: 336 h; procedure, shortened: as §2
Root [26] = experiment: Drug uptake in Echinochloa crus-galli (barnyard grass) root at 20 uM after 14 days measured per gm of dry weight by LC-MS analysis; format: ADME; settings: 336 h; procedure, shortened: as §2
Root [27] = experiment: Drug uptake in Geranium molle root at 20 uM after 14 days measured per gm of dry weight by LC-MS analysis; format: ADME; settings: 336 h; procedure, shortened: as §2
Root [28] = experiment: Drug uptake in Silene noctiflora root at 20 uM after 14 days measured per gm of dry weight by LC-MS analysis; format: ADME; settings: 336 h; procedure, shortened: as §2
Shoot [29] = experiment: Drug metabolism in Silene noctiflora shoot assessed as transformation to pratensein at 400 uM after 14 days measured per gm of dry weight by LC-MS analysis; format: ADME; settings: 336 h; procedure, shortened: as §2
Shoot [30] = experiment: Drug metabolism in Silene noctiflora shoot assessed as transformation to pratensein at 20 uM after 14 days measured per gm of dry weight by LC-MS analysis; format: ADME; settings: 336 h; procedure, shortened: as §1
Root [31] = experiment: Drug metabolism in Geranium molle root assessed as transformation to pratensein at 20 uM after 14 days measured per gm of dry weight by LC-MS analysis; format: ADME; settings: 336 h; procedure, shortened: as §1
Leaf [32] = experiment: Drug recovery in leaf of Secale cereale (rye) at 5 ng/g by LC-MS analysis
Leaf [33] = experiment: Drug recovery in leaf of Secale cereale (rye) at 50 ng/g by LC-MS analysis

With `COc1ccc(-c2coc3cc(O)cc(O)c3c2=O)cc1` [BIOCHANIN] the Drug metabolism (Shoot [1]) was 0.28 µmol, the Drug metabolism (Shoot [2]) was 0.12 µmol and the EC25 (Geranium molle) was > 400 µM. For the same molecule, the EC50 (Geranium molle) was > 400 µM, the Drug metabolism (Root [3]) was 1 µmol and the Drug metabolism (Root [4]) was 0.48 µmol. For the same molecule, the Drug metabolism (Root [5]) was 123.61 µmol, the Drug metabolism (Root [6]) was 1.72 µmol and the Drug metabolism (Shoot [7]) was 0.01 µmol. It also gave a Drug metabolism (Root [8]) of 0.11 µmol, a Drug metabolism (Root [9]) of 0.05 µmol and a Drug metabolism (Root [10]) of 0.06 µmol. For the same molecule, the Drug metabolism (Shoot [11]) was 0.09 µmol, the Drug metabolism (Shoot [12]) was 0.15 µmol and the Drug metabolism (Root [13]) was 0.12 µmol. It also gave a Drug metabolism (Root [14]) of 0.08 µmol, a Drug metabolism (Root [15]) of 0.08 µmol and a Drug metabolism (Shoot [16]) of 0.27 µmol. For the same molecule, the Drug metabolism (Shoot [17]) was 0 µmol, the Drug metabolism (Shoot [18]) was 0.02 µmol and the Drug metabolism (Shoot [19]) was 0 µmol. It also gave a Drug metabolism (Root [20]) of 0.27 µmol, a Drug metabolism (Shoot [21]) of 0.47 µmol and a Drug metabolism (Shoot [22]) of 2.41 µmol. It also gave a Drug metabolism (Root [23]) of 0.38 µmol, a Drug uptake (Shoot [24]) of 1.11 µmol and a Drug uptake (Shoot [25]) of 0.76 µmol. For the same molecule, the Drug uptake (Root [26]) was 1.75 µmol, the Drug uptake (Root [27]) was 9.93 µmol and the Drug uptake (Root [28]) was 4.65 µmol. For the same molecule, the Drug metabolism (Shoot [29]) was 0.06 µmol, the Drug metabolism (Shoot [30]) was 0.1 µmol and the Drug metabolism (Root [31]) was 0.66 µmol. The Drug recovery (Leaf [32]) was 93% and the Drug recovery (Leaf [33]) was 93%.
